Assay results gathered from unrelated publications.
Target: Vascular endothelial growth factor receptor 2 (KDR, Homo sapiens, UniProt P35968)

`CC(C)(C)c1ccc(-c2nc(CBr)nn2-c2cccc(O)c2)cc1` has a remaining binding of 83% (cell-free assay, competition with immobilised ligand; 10 µM).
The remaining binding of `c1cncc(-c2cccc(Nc3nccc(NC4CCCCC4)n3)c2)c1` is reported as 69% (binding, competition with immobilised ligand; 10 µM).
For `COc1cnc(Nc2cccc(S(N)(=O)=O)c2)nc1N1CCN(c2ccccc2)C(=O)C1`, the remaining binding was 100% (binding, competition with immobilised ligand; 1 µM).
`CN(C)c1nccc(-c2cnc3ncccn23)n1` gave a remaining binding of 90% (binding; 1 µM).
For `C[C@@H]1CN(c2ccc3ncc(-c4ccc5[nH]nc(C6CC6)c5c4)n3n2)C[C@H](C)O1`, the remaining binding was 100% (binding, competition with immobilised ligand; 0.5 µM).
For `CC(C)CC(=O)N1CCc2nc(-c3ccc(Br)cc3)nc(N(C)Cc3ccccc3)c2C1`, the remaining binding was 100% (cell-free assay, competition with immobilised ligand; 0.1 µM).
For `Nc1ncc2c(n1)-c1c([nH]c3ccc(C#CC4CC4)cc13)CCCC2`, the remaining binding was 90% (binding, competition with immobilised ligand; 1 µM).
With `O=C(c1ccc(Nc2ncc(Cl)c(-c3cc4ccccc4s3)n2)cc1)N1CCC(N2CCCC2)CC1` the remaining binding was 12% (binding, competition with immobilised ligand; 1 µM).
With `F[C@@H]1CCN(c2nccc(-c3cnn4ncccc34)n2)C1` the remaining binding was 100% (binding; 1 µM).
`O=C(c1ccc(Nc2nccc(-c3cc4ccccc4s3)n2)cc1)N1CCC(N2CCCC2)CC1` has a remaining binding of 47% (binding, competition with immobilised ligand; 1 µM).
For `CC1CCCN1c1nccc(-c2cnn3ncccc23)n1` (stereo not shown), the remaining binding was 100% (binding; 1 µM).
`CCC(=O)N[C@@H]1CC[C@H](C(=O)N(C)c2ccc(-c3nc4ccccc4o3)cc2)C1` gave a remaining binding of 77% (cell-free assay, competition with immobilised ligand; 1 µM).
For `CNC(=O)[C@@H]1CC[C@@H](n2c(-c3ccc4cnccc4c3)nc3ccc(C(=O)NCc4cccc(C(N)=O)c4)cc32)C1`, the remaining binding was 69% (binding, competition with immobilised ligand; 1 µM).
`COC(=O)Nc1nc2ccc(C(=O)c3ccccc3)cc2[nH]1` has a remaining binding of 30% (cell-free assay, competition with immobilised ligand; 10 µM).
`Cc1cnc(Nc2ccc(C(=O)N3CCC(N4CCCC4)CC3)cc2)nc1-c1cc2ccccc2s1` gave a remaining binding of 4.3% (binding, competition with immobilised ligand; 1 µM).
`COCCOc1nc(-c2ccc(Cl)nc2)nc2c1CN(C(=O)c1ncn3ccccc13)CC2` has a remaining binding of 100% (cell-free assay, competition with immobilised ligand; 0.1 µM).
The remaining binding of `O=C(NCC1CCOCC1)c1n[nH]cc1NC(=O)c1c(F)cccc1F` is reported as 82% (binding, competition with immobilised ligand; 1 µM).
`Cc1cc(-n2nc(Cc3cc(F)cc(C(F)(F)F)c3)nc2C)ccc1C(N)=O` gave a remaining binding of 100% (cell-free assay, competition with immobilised ligand; 1 µM).
`N[C@H]1CCN(c2nccc(-c3cnn4ncccc34)n2)C1` gave a remaining binding of 100% (binding; 1 µM).
`O=C(O)[C@H]1[C@H](Cn2nnc3ccccc3c2=O)CC[C@@H]1C(=O)c1ccc(OCCC2CCOCC2)cc1` has a remaining binding of 88% (cell-free assay, competition with immobilised ligand; 1 µM).
The remaining binding of `COc1ncc2cc3ccccc3nc2c1C#N` is reported as 100% (cell-free assay, competition with immobilised ligand; 5 µM).
`O=C(Nc1cnc(Oc2ccc(F)cc2)nc1)N1CCc2ncccc2[C@@H]1c1ccc(F)cc1` has a remaining binding of 88% (cell-free assay, competition with immobilised ligand; 1 µM).
`CN(C)c1ncc(F)c(-c2cnn3ncccc23)n1` has a remaining binding of 75% (binding; 1 µM).
`CC(=O)C1=C(C)N(c2cccc(C(F)(F)F)c2)C(=O)N[C@@H]1c1ccc(C#N)nc1` gave a remaining binding of 84% (cell-free assay, competition with immobilised ligand; 1 µM).
The remaining binding of `C[C@@H]1CCN(c2nccc(-c3cnn4ncccc34)n2)C1` is reported as 87% (binding; 1 µM).
